In the library only some 0.92% were active in any assay of this set; here they are far more common.
RAD54 inh = RAD54 (human) branch migration inhibition | inhibition, % at 10.4 µM | AID 602329 | 360,000 compounds, 0.14% hits | RAD54 Holliday junction branch migration, FAM/BHQ fluorescence | Q92698;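 active means mean normalized replicate activity at least 40 and at least half of replicates scoring 40 or more; inconclusive means only one of the two criteria met; inactive means mean below 40 and under half of replicates reaching 40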;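 further: 0% = median of neutral control wells and 100% = median of positive control wells; inhibitors cause a drop in the FAM fluorescence signal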
AF4-AF9 inh = blocks AF4 peptide binding to human AF9. AlphaScreen, biotin-AF4 peptide binding to FLAG-AF9. inhibition, % at 10 µM. 350,000 compounds, 0.47% hits;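 active means every replicate reaching a set inhibition limit, whatever the replicate mean, cut at about 25% in these data; inconclusive means mean inhibition reaches that limit but some replicates miss it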;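 further: 0% = plate neutral control median and 100% = total signal loss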
Target sequence (P42568 whole entry, looked up): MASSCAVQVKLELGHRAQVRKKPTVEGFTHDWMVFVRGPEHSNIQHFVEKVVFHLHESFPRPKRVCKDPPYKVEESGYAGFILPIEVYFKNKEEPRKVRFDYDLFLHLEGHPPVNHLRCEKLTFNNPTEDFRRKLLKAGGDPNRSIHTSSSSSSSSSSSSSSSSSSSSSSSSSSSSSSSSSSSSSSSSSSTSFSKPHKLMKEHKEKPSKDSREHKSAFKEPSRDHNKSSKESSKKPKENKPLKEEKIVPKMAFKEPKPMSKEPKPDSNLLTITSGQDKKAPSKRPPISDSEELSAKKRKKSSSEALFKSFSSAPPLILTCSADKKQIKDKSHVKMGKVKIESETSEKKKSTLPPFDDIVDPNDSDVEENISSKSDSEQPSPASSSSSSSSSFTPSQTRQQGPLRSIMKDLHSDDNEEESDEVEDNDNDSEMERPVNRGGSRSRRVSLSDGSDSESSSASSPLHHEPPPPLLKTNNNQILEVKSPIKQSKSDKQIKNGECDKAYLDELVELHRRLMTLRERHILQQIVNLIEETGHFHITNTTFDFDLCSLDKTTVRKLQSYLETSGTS
Glyco luc inh = blocks N-linked glycosylation in D54 reporter cells; D54 ERlucT glycosylation luciferase reporter, 24 h; percent of 100 nM tunicamycin response; reporter increase, % at 12.5 µM; 360,000 compounds, 0.23% hits;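 active means mean luciferase reporter signal, scaled so untreated is 0 and the glycosylation-blocking control 100, at or above a set limit in every replicate; inconclusive means mean reaches the limit but not every replicate does; inactive means mean below the limit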;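 further: luciferase carries N-glycosylation sites so blocking glycosylation raises the light; 0% = median of neutral control wells and 100% = median of 100 nM tunicamycin wells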
FN deposition inh = fibronectin deposition inhibition | AH1F fibroblasts, Alexa488-fibronectin deposition fluorescence, overnight | inhibition, % at 12.6 µM | 350,000 compounds, 0.086% hits | AID 743247;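 active means mean inhibition across replicates of 30% or more, regardless of how many single replicates reach that level; inconclusive means mean under 30% yet at least half of replicates reach 30%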;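 further: positive control wells lacked labelled fibronectin entirely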
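Assay system: AH1F fibroblasts assembling fluorescent fibronectin matrix; Amount: 10000 AH1F cells per well; Buffer or medium: DMEM, 2% serum; Probe or stimulus: Alexa488-fibronectin, 24 nM final in well; Doses: single compound dose, delivered by pin transfer; Incubation: 1 h adhesion, overnight exposure; Measured by: fluorescence 485/525 nm; Read-out: fibronectin deposition inhibition.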
RAD52 anneal inh = inhibitors of human RAD52 DNA annealing; P43351; recombinant RAD52 DNA annealing, FRET fluorescence; inhibition, % at 18.7 µM; 360,000 compounds, 0.46% hits;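 active means every replicate showing at least 50% inhibition; inconclusive means mean inhibition at least 50% but not in every replicate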
* marks the source's active call; other numbers are inactive results; ! = a repeat was not active.

Results for Cn1nc(-c2ccc(Cl)cc2)c2cc(C(=O)NCCCN3CCCC3)sc21 ?
RAD54 inh: 45; AF4-AF9 inh: 2; Glyco luc inh: -1; FN deposition inh: -3; RAD52 anneal inh: 46

Results for COc1ccc(/C=N/Nc2cc(C)nc3ccccc23)cc1 ?
RAD54 inh: 97*; AF4-AF9 inh: 17; Glyco luc inh: -7; FN deposition inh: 9; RAD52 anneal inh: 91*

Results for CCCNC(=O)N1CC2(C1)[C@H](c1ccccc1)[C@H](CO)N2Cc1ccccn1 ?
AF4-AF9 inh: -2; RAD52 anneal inh: -3

Results for CC(C)NC(=O)Nc1ccc2c(c1)C(=O)N(C)C[C@@H](C)[C@@H](CN(C)C(=O)NC(C)C)O2 ?
FN deposition inh: -18

How did CN1CCN(C(=O)C[C@H]2CC[C@H]3[C@@H](COC[C@H](O)CN3C(=O)Nc3ccc(Cl)cc3)O2)CC1 do in these assays?
RAD54 inh: -3; AF4-AF9 inh: -1; FN deposition inh: -14; RAD52 anneal inh: 11

Results for COc1ccc(-c2cn(-c3ccccc3)nc2CO)cc1 ?
RAD54 inh: -12; AF4-AF9 inh: -5; Glyco luc inh: 0; FN deposition inh: 1; RAD52 anneal inh: -8

What do the screens show for `Cc1cccc(/C=C/C(=O)c2ccc([N+](=O)[O-])o2)c1`?
RAD54 inh: -7; AF4-AF9 inh: 0; Glyco luc inh: 1; FN deposition inh: 65*; RAD52 anneal inh: -11

How did CCC(=O)N1CC2(C1)[C@@H](c1ccc(-c3ccc(C)cc3)cc1)[C@@H](CO)N2S(C)(=O)=O do in these assays?
AF4-AF9 inh: 0; RAD52 anneal inh: -16

How did CC(=O)N1[C@H](CO)[C@H]2c3ccccc3N(S(=O)(=O)c3ccccc3F)C[C@H]21 do in these assays?
RAD54 inh: 8; AF4-AF9 inh: -2; RAD52 anneal inh: -6

What do the screens show for `CC(=O)c1cccc(-c2ccnc3c2CC(C(=O)NCc2cccs2)O3)c1` (centres undefined)?
RAD54 inh: 1; AF4-AF9 inh: 3; Glyco luc inh: 34*; FN deposition inh: -11; RAD52 anneal inh: -70

What do the screens show for `CO[C@H]1CN(C)C(=O)c2ccc(NC(=O)Nc3cc(F)ccc3F)cc2OC[C@H](C)N(C(=O)c2cnccn2)C[C@H]1C`?
FN deposition inh: -17

What do the screens show for `Cc1noc(C)c1S(=O)(=O)N(C)C[C@@H]1Oc2ccc(NS(=O)(=O)c3cccs3)cc2CC(=O)N([C@@H](C)CO)C[C@H]1C`?
RAD54 inh: 1; AF4-AF9 inh: 26*; RAD52 anneal inh: -6

What do the screens show for `CCN1CCN(C2=C(NS(=O)(=O)c3ccc(Br)cc3)C(=O)c3ccccc3C2=O)CC1`?
RAD54 inh: -1; AF4-AF9 inh: 14; Glyco luc inh: 0; FN deposition inh: -35; RAD52 anneal inh: -3

What do the screens show for `COc1ccc2c3c(n(C)c2c1)[C@@H](CO)NCC31CN(CC2CC2)C1`?
AF4-AF9 inh: 16; RAD52 anneal inh: 56*

How did Cc1ccc(S(=O)(=O)N2[C@@H]3CNC[C@H]2C3c2ccc(-c3cccc(C#N)c3)cc2)cc1 (some centres undefined) do in these assays?
AF4-AF9 inh: -1; FN deposition inh: -1; RAD52 anneal inh: 53*!

What do the screens show for `CCS(=O)(=O)Nc1ccc2c(c1)C(=O)N(C)C[C@H](OC)[C@H](C)CN(C(=O)C1CC1)[C@H](C)CO2`?
RAD54 inh: -13; AF4-AF9 inh: 0; FN deposition inh: -7; RAD52 anneal inh: 6

Results for COc1ccc(CN(C)C[C@@H]2OCCCC[C@H](C)Oc3ccc(NS(=O)(=O)c4ccc(F)cc4)cc3C(=O)N([C@H](C)CO)C[C@@H]2C)cc1 ?
RAD54 inh: -2; AF4-AF9 inh: 13; FN deposition inh: 4; RAD52 anneal inh: 53*

Results for O=C(Nc1ccc(F)cc1)N1[C@@H]2CNC[C@H]1C2c1ccc(/C=C/c2ccccc2)cc1 (some centres undefined) ?
AF4-AF9 inh: 12; FN deposition inh: -6; RAD52 anneal inh: 38

What do the screens show for `CC(C)C#Cc1cnc2c(c1)C(=O)N([C@H](C)CO)C[C@H](C)[C@H](CN(C)C(=O)Nc1cccc(F)c1)O2`?
RAD54 inh: 2; AF4-AF9 inh: 2; FN deposition inh: -1; RAD52 anneal inh: 21

How did CN1C(C(=O)Nc2cccc(O)c2)=CC(c2cccs2)=NS1(=O)=O do in these assays?
RAD54 inh: 17; AF4-AF9 inh: 27*; Glyco luc inh: -1; FN deposition inh: -1; RAD52 anneal inh: 10

Results for CCCCCC[N+](C)(C)CCSSCC[N+](C)(C)CCCCCC ?
RAD54 inh: 1; AF4-AF9 inh: -8; Glyco luc inh: 0; FN deposition inh: -11; RAD52 anneal inh: -4

Results for CO[C@@H]1CN(C)C(=O)c2ccc(NC(=O)C3CC3)cc2OC[C@@H](C)N(Cc2ccccc2)C[C@H]1C ?
RAD54 inh: -17; AF4-AF9 inh: -1; FN deposition inh: -8; RAD52 anneal inh: 14

How did NC(Cc1ccccc1)c1csc(NC(=O)Nc2ccccc2Oc2ccccc2)n1 (centres undefined) do in these assays?
RAD54 inh: -5; AF4-AF9 inh: 2; Glyco luc inh: -5; FN deposition inh: 7; RAD52 anneal inh: -30

Results for COc1ccc(NC(=O)N(C)C[C@@H]2Oc3ccc(NC(=O)CCC(F)(F)F)cc3C(=O)N([C@H](C)CO)C[C@@H]2C)cc1 ?
AF4-AF9 inh: -2

How did O=C(NC1CCC1)[C@H]1[C@H](CO)[C@H]2Cn3c(ccc(-c4ccccc4F)c3=O)[C@H]2N1Cc1ccncc1 do in these assays?
RAD54 inh: 12; AF4-AF9 inh: 0; RAD52 anneal inh: 71*

What do the screens show for `O=C(Nc1ccc(F)cc1)N1[C@@H]2CNC[C@H]1C2c1ccc(-c2ccc(F)cc2)cc1` (some centres undefined)?
AF4-AF9 inh: 3; FN deposition inh: 4; RAD52 anneal inh: 51*

What do the screens show for `CC1C(=NO)C(C)C(c2ccc(N(C)C)cc2)NC1c1ccc(N(C)C)cc1` (centres undefined)?
RAD54 inh: 4; AF4-AF9 inh: 43*; Glyco luc inh: 4; RAD52 anneal inh: -4

How did Cc1ccc(-c2ccc([C@@H]3[C@H](CO)N4CCCCN(S(=O)(=O)c5cccc(C)c5)C[C@@H]34)cc2)cc1 do in these assays?
RAD54 inh: 0; AF4-AF9 inh: -7; RAD52 anneal inh: 69*

How did COc1ccc(Cl)cc1NC(=O)CSc1nc(N2CCOCC2)nc(N2CCOCC2)n1 do in these assays?
RAD54 inh: -6; AF4-AF9 inh: 1; Glyco luc inh: -3; FN deposition inh: 4; RAD52 anneal inh: -8

Results for Cc1noc(C)c1NC(=O)N(C)C[C@H]1Oc2ncc(C#CC(C)C)cc2C(=O)N([C@@H](C)CO)C[C@@H]1C ?
RAD54 inh: -2; AF4-AF9 inh: -3; FN deposition inh: -6; RAD52 anneal inh: -8

Results for CCc1ccc(C2c3[nH]c4ccccc4c3CCN2C(=O)CN2CCN(CC)CC2)cc1 (centres undefined) ?
AF4-AF9 inh: 31*; Glyco luc inh: -5; FN deposition inh: 5; RAD52 anneal inh: 37

Bioassay records as filed in PubChem BioAssay.
